ALR inh = inhibitors of human ALR sulfhydryl oxidase, primary screen, biochemical, H2O2 detection, HRP-luminol luminescence, single point; purified ALR, DTT oxidation; AID 485317, 2010; 3.8% of 290,000 active; FAD-linked sulfhydryl oxidase ALR (Homo sapiens), P55789; inhibition, % (no concentration beside the values);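 active = mean replicate inhibition above about 79%, with every replicate also reaching it, limit read from the data; inconclusive = only one of the two criteria met; inactive = mean below limit and not every replicate reaching it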
Target sequence (P55789 whole entry, looked up): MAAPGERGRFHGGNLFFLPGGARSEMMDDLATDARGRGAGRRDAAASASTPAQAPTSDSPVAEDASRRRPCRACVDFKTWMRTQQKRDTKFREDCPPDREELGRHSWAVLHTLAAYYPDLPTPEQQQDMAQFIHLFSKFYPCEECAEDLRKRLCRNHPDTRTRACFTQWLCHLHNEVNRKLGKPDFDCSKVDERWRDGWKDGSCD
NALP1 yeast inh = NALP1 inflammasome inhibitors in reconstituted yeast, colorimetric, S. cerevisiae, triplicate retest; AID 2071, 2009; inhibition, % at 10 µM; 0.61% of 280,000 active; S. cerevisiae NALP1/ASC/caspase-1 growth, X-gal OD620, 72 h; in the data active = inhibition mostly above about 24%, no sharp cut-off; inactive = mostly below about 32%
DSG3 Ab inh = inhibitors of pemphigus antibody binding to DSG3, primary screen, biochemical, bead-based, flow cytometry, scFv-GFP. AID 588358, 2011. Desmoglein-3 (Homo sapiens), P32926. binding (percent of control), % at 10 µM. DSG3-coupled beads, scFv-anti-DSG3-GFP binding; stronger effect = lower value. 0.48% of 310,000 active;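 active = binding more than 3 SD below its plate's average and above zero; inconclusive = below that plate limit but binding exactly zero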;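 also: hits lower antibody fragment binding to DSG3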
Arr AP2 block = inhibitors of beta-arrestin/AP2 binding, primary screen, biochemical, GPCR trafficking, flow cytometry | FITC-arrestin peptide / GST-AP2 beads; AP2 beta2 appendage carries R879A mutation | inhibition, % at 10 µM | 0.31% of 340,000 active | AID 504490, 2011;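 active = inhibition above a set limit, near 3 SD of compounds lacking own fluorescence, cut at about 54% in these data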;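 also: plate controls were DMSO wells for no effect and 5 µM unlabelled arrestin peptide for full effect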
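System: GST-AP2 R879A glutathione beads. Medium: PBS with 0.05% Tween 20 and 0.1% BSA. Also added: FITC-arrestin peptide, 50 nM. Incubation: 12 min plus 1 h, RT. Measured by: high-throughput flow cytometry of beads, ex 488, em 535 nm. Evaluation: percent drop in bead-associated FITC signal.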
PolyA inhibitor = polyadenylation inhibitors in yeast reporter cells, primary screen, luminescence, S. cerevisiae; S. cerevisiae SKY197-pL101 polyadenylation reporter, beta-gal luminescence; efflux-impaired pdr1/pdr3 knockout yeast; score 100 = 6 SD above DMSO; activity score, % at 12 µM; 0.02% of 300,000 active;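 active = lowest replicate activity score at least 50, where 100 means six control SD above control mean; inconclusive = lowest score under 50 but half or more replicates reach 50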;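 also: yeast exposed to compound for 9 h at 30 °C; higher score means more reporter readthrough which indicates perturbed polyadenylation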
NLRP3 yeast inh = NALP3 inflammasome inhibitors in reconstituted yeast, primary screen, luminescence, uHTS; Yeast reconstituted NLRP3/ASC/caspase-1, beta-gal luminescence, 24 h; inhibition, % at 10 µM; 0.39% of 330,000 active;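 active = inhibition of 50% or more; inactive = inhibition below 50%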;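 also: plate controls were induced DMSO wells for no effect and uninduced yeast grown without galactose for full effect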
Starred values were filed as active, the others as inactive; ? = inconclusive; . = not tested or not shown. Most compounds without a hit are left out; they make up all but 4.6% or so of the library.

SMILES	ALR inh	NALP1 yeast inh	DSG3 Ab inh	Arr AP2 block	PolyA inhibitor	NLRP3 yeast inh
CC1CCN(C(=O)COC(=O)c2ccccc2NCCO)CC1	.	.	96	.	.	.
O=C(CSc1nc2ccccc2n1CCc1ccccc1)c1ccc(O)c(O)c1	.	-14	72*	-25	.	.
CC(=O)N/N=C/c1cc(C)n(-c2ccc(Br)cc2)c1C	98*	28	99	-5	-10	-1
O=C(CCc1ccccc1)NNC(=S)NCc1ccc(Cl)cc1	-4	-7	109	-8	8	10
Cc1nc([N+](=O)[O-])c(Sc2nc3ccccc3n2C)n1Cc1ccccc1	98*	25	123	9	-7	-2
OCCNCC(O)CN1c2ccccc2Sc2ccccc21 (stereo unspecified)	99*	11	99	-13	-8	11
Fc1ccc(-n2c(-c3cc(C4CC4)[nH]n3)n[nH]c2=S)cc1Cl	?	.	.	4	1	22
CCN(C(=O)COC(=O)/C=C/c1ccc(OC(F)F)c(OC)c1)C1CCS(=O)(=O)C1 (stereo unspecified)	3	.	105	-3	.	11
CCCn1nc(C(=O)NNC(=O)CSC(C)C(=O)Nc2cc(C)on2)c2ccccc2c1=O (stereo unspecified)	-14	11	.	27	-5	4
COc1ccc(C2(CNC(=O)c3ccc(N)cc3)CCCC2)cc1	-5	42*	109	-16	5	9
O=C(Nc1ccc(Cl)cc1)NC1CCCCC1	-9	-7	.	3	3	11
COc1ccc(/C=C/C(=O)OCC(=O)c2cc(C)ccc2C)cc1	.	.	108	.	.	.
Cc1cc(C(=O)Nc2cccc(C(=O)O)c2)c(C)o1	9	0	102	4	-12	-2
CC(C)C(=O)N1CCN(c2ccccc2NC(=O)c2ccco2)CC1	-9	2	104	5	2	-5
C/C(=N\NC(=O)Cc1ccccc1)c1cccs1	-8	6	78*	26	-2	9
CN(Cc1nc2ccccc2n1C)c1ccccc1	99*	14	115	-4	0	31
COc1cc(CNc2ccc(CNc3ncn[nH]3)cc2)cc(Cl)c1OCc1ccccc1	3	10	82*	1	4	12
CC(=O)Nc1ccc(S(=O)(=O)N(C)c2ccc(OCC(=O)NCCc3ccccc3F)cc2)cc1	.	.	.	11	.	.
CCCc1cc(=O)[nH]c(SCC(=O)N2CCN(c3ccccc3)CC2)n1	33	3	103	2	10	-2
O=C(c1ccccc1NS(=O)(=O)c1ccc(F)cc1F)N1CCCCC1	-3	.	141	-18	.	7
CCc1cc(C(=O)Nc2cc(S(=O)(=O)N(CC)CC)ccc2N2CCOCC2)sc1C	.	.	104	-12	6	28
CCOC(=O)c1ccc(NC(=O)CSc2nc(C)cc(=O)[nH]2)cc1	99*	-6	.	9	-2	-5
COC(=O)c1cc(NCc2ccc3c(c2)OCO3)ccc1N1CCOCC1	-1	-2	96	3	14	15
Nc1ccccc1SCc1cn2ccccc2n1	24	34	101	20	-15	3
CCC(C)n1c(SCC(=O)NC2CC2)nc2ccccc2c1=O (stereo unspecified)	.	.	106	.	.	.
SMILES	ALR inh	NALP1 yeast inh	DSG3 Ab inh	Arr AP2 block	PolyA inhibitor	NLRP3 yeast inh
Nc1nnc(SCC(=O)Nc2cccc(S(N)(=O)=O)c2)s1	-3	7	100	-12	-3	6
Cn1c(=O)c2c(nc3n2CC(O)CN3c2ccc(O)cc2)n(C)c1=O (stereo unspecified)	99*	20	123	-10	-18	12
CN1/C(=C\C(=O)c2cccnc2)C(C)(C)c2ccccc21	17	36	101	16	-11	7
O=C(CSc1ccccc1C(=O)N1CCN(c2ccccc2)CC1)N1CCCC1	98*	.	.	25	.	-2
COc1ccccc1NC(=O)CSc1nc(=O)n(CCN(C)C)c2c1CCCC2	-4	.	?	12	8	9
COc1cc(C(C)=O)ccc1OCC(=O)NCC(c1ccc(F)cc1)N1CCOCC1 (stereo unspecified)	-3	.	93	13	.	2
COc1cc(C(=O)N/N=C/c2ccc3c(c2)c2ccccc2n3C)ccc1O	100*	2	106	-8	9	7
CCOc1ccccc1Nc1ccc(C(=O)O)cc1N	10	-3	95	-12	0	10
CCCn1c(SCc2nc3ccccc3s2)n[nH]c1=O	72	33*	105	45	6	-4
CC(=O)Nc1ccc(S(=O)(=O)N(C)Cc2cnn(C)c2)cc1	2	7	.	-8	13	4
CC1=NN2C(=N)/C(=C\c3cc(C)n(-c4ccccc4)c3C)C(=O)N=C2S1	-3	4	102	-1	0	-2
COc1ccc(CCNC(=O)Nc2cccs2)c(OC)c1	-1	14	88	19	-9	15
O=C(O)CN1C(=O)/C(=C/c2cccc(Cl)c2)Oc2ccccc21	81*	-9	92	24	15	3
COc1ccc(NC(=O)c2cc3c(s2)CCC3)cc1S(=O)(=O)N1CCOCC1	99*	-3	.	17	-8	23
COc1ccc(CC(=O)Nc2cccc(-c3csc(C)n3)c2)cc1	-16	14	-20*	8	8	28
O=C(CN1C(=O)C2CCCCC2C1=O)Nc1ccccc1N1CCCC1 (stereo unspecified)	97*	.	99	4	-6	11
N#CC(C#N)=Cc1cc2ccccc2nc1N1CCOCC1	95*	30	103	6	-8	-6
CCCCOc1ccc(CSC(=N)N)cc1Cl	99*	6	97	-6	-5	23
Cc1ccc(OCC(=O)N(c2ccccn2)C2CCCCC2)c(C)c1	23	44*	96	17	0	9
COCCNC(=O)c1cn(C)c2ccc(S(=O)(=O)N3CCCCC3)cc2c1=O	-5	18	99	-19	19	15
COc1cccc(/C=N/Nc2nc3ccccc3[nH]2)c1O	.	10	104	-5	-7	14

High-throughput results deposited in PubChem by several laboratories.
